Among the data in ChEMBL document CHEMBL1124079, “Methotrexate analogues. 31. Meta and ortho isomers of aminopterin, compounds with a double bond in the side chain, and a novel analogue modified at the alpha-carbon: chemical and in vitro biological studies” (J Med Chem, 1988) are inhibition and IC50 values, retold here.

Test [1] deals with T1, Dihydrofolate reductase (Mus musculus) (UniProt P00375).
T1 sequence (whole entry): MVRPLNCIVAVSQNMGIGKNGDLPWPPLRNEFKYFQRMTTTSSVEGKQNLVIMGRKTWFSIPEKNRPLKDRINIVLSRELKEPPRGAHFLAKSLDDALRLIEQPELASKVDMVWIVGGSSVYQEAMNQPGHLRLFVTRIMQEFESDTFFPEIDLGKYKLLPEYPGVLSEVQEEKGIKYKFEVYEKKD
Kind of test: Inhibitory activity against dihydrofolate reductase(DHFR) isolated from L1210 murine leukemia cells at 50 uM. Type of test: cell-free.

Test [2] relates to L1210. Kind of test: Inhibitory activity against growth of mouse L1210 leukemia cells. Format: functional, cell-based.
The test system of test [3] is L1210. In words: Growth inhibitory activity against cultured L1210 cells. Type of test: functional, cell-based. To be noted: Mus musculus.
Test [4] deals with T2, Dihydrofolate reductase (Mus musculus, UniProt P00375).
T2 sequence (P00375 whole entry): T1 sequence (whole entry)
In words: Inhibitory activity against dihydrofolate reductase(DHFR). The procedure, abridged: (§1)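 DHFR purified from L1210 murine leukemia cells by affinity chromatography on MTX-Sepharose, then used as the enzyme source for inhibitor titration; IC50 read from the enzyme-activity titration curve.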

For test [5], the system named is L1210 ( R81). Kind of test: Inhibition of the growth of the MTX-resistant L1210/R81 cell line. Format: functional, cell-based. To be noted: Mus musculus.
Test [6] addresses T2, Dihydrofolate reductase. Kind of test: Inhibitory activity against dihydrofolate reductase(DHFR) isolated from L1210 murine leukemia cells. Type of test: cell-free. In a few lines:
as §1

Test [7] relates to L1210 ( R81). Kind of test: Inhibitory activity against L1210/R81 cells. Type of test: functional, cell-based. To be noted: Mus musculus.
For test [8], the system named is L1210. In words: Inhibitory activity against L1210 cells. Format: functional, cell-based. To be noted: Mus musculus.
The subject of test [9] is L1210. In words: Inhibitory activity against cultured L1210 cells. To be noted: Mus musculus.

Regarding `Nc1nc(N)c2nc(CNc3ccccc3C(=O)NC(CCC(=O)O)C(=O)O)cnc2n1` (centres undefined), the inhibition in test [1] came to 20%. Moreover, the IC50 in test [2] was determined as 64 µM.

Consider `Nc1nc(N)c2nc(CNc3ccc(C(=O)NC(C/C=C/C(=O)O)C(=O)O)cc3)cnc2n1` (centres undefined), for which the IC50 in [3] stood at 0.031 µM; in test [4], 46 µM.

Take `CN(Cc1cnc2nc(N)nc(N)c2n1)c1ccc(C(=O)NC(C/C=C/C(=O)O)C(=O)O)cc1` (centres undefined): the results for the concentration for half-maximal inhibition (IC50) in test [3], in test [5] and in [4] were 0.35 µM, greater than 300 µM and 32 µM, respectively.

For `Nc1nc(N)c2nc(CNc3cccc(C(=O)NC(CCC(=O)O)C(=O)O)c3)cnc2n1` (centres undefined), the IC50 came to 200 µM in test [6] and 1.5 µM in test [2].

Consider `CN(Cc1cnc2nc(N)nc(N)c2n1)c1ccc(C(=O)N(CCC(=O)O)CC(=O)O)cc1`, for which the IC50 in test [7] is 180 µM; in test [8], 12 µM; in test [4] it was 0.038 µM.

`CN(Cc1cnc2nc(N)nc(N)c2n1)c1ccc(C(=O)N[C@@H](CCC(=O)O)C(=O)O)cc1` [METHOTREXATE] showed an IC50 in test [9] of 0.005 µM.

Consider `Nc1nc(N)c2nc(CNc3ccc(C(=O)N[C@@H](CCC(=O)O)C(=O)O)cc3)cnc2n1` [AMINOPTERIN], for which the midpoint of inhibition in [6], the IC50, lay at 0.002 µM.
